In test [1] the target is T1, Amine oxidase [flavin-containing] A (Homo sapiens, UniProt P21397).
T1 sequence (P21397 whole entry): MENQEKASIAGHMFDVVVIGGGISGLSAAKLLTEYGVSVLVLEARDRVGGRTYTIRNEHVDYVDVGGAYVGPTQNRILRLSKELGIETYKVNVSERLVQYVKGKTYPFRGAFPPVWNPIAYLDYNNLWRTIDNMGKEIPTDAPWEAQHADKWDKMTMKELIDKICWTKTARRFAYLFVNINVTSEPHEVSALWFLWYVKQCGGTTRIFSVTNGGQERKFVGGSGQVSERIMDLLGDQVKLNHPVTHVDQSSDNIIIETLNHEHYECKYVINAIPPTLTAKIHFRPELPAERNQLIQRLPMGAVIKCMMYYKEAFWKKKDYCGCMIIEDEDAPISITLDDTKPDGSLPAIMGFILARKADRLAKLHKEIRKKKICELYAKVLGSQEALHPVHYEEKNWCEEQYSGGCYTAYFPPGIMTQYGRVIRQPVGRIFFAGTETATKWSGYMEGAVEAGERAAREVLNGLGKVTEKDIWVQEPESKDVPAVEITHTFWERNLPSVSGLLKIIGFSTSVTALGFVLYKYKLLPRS
The test is described as follows: Inhibition of recombinant human MAO-A expressed in insect cells assessed as inhibition of oxidation of kynuramine to 4-hydroxyquinoline after 20 mins by fluorescence spectrophotometry. A digest of the protocol: (§1)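 Enzyme source was insect-cell microsomes carrying recombinant hMAO-A or hMAO-B. Kynuramine substrate was oxidized to 4-hydroxyquinoline in 100 mM potassium phosphate, pH 7.4, made isotonic with 20.2 mM KCl, with 4% DMSO and varied inhibitor concentrations. Product was read by fluorescence (ex 310/em 400 nm) against a linear calibration curve. Controls excluded inhibitor fluorescence or quenching. IC50 came from a one-site competition fit of initial rate versus log[inhibitor]; mean ± SD of triplicates.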

Test [2] deals with T2, Amine oxidase [flavin-containing] B (Homo sapiens, UniProt P27338).
T2 sequence (P27338 whole entry): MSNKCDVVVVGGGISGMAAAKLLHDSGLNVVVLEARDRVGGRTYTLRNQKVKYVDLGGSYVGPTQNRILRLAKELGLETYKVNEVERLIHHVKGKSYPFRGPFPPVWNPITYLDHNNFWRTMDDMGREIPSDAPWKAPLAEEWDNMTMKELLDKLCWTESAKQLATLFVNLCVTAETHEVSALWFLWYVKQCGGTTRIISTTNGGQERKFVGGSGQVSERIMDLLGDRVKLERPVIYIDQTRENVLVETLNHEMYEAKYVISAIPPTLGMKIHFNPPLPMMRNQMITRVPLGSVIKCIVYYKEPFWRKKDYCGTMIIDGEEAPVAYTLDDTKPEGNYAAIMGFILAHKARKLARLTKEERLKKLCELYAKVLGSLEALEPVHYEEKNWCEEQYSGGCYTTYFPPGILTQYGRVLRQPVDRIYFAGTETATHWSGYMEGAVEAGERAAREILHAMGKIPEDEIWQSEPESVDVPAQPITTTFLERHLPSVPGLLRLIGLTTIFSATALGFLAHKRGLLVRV
The test is described as follows: Inhibition of recombinant human MAO-B expressed in insect cells assessed as inhibition of oxidation of kynuramine to 4-hydroxyquinoline after 20 mins by fluorescence spectrophotometry. The procedure, abridged:
as §1

For another test, the species on record is Homo sapiens. The test can be described thus: Selectivity ratio of IC50 for recombinant human MAO-B expressed in insect cells to IC50 for recombinant human MAO-A expressed in insect cells.

Turning to `CC1=C(C=O)C(C)(C)CC=C1`, the IC50 result in test [1] and in test [2] was “Not Active” in each case.

Take `CC1=C(/C=N/N(C)C(N)=S)C(C)(C)CC=C1`: the values for the half-maximal inhibitory concentration (IC50) in test [1] (read-out: IC50) and in test [2] (read-out: IC50) were 93.2 µM and 117 µM, respectively.

For `CC(/C=C/C=C(\C)C(=O)O[C@@H]1O[C@H](CO[C@@H]2O[C@H](CO)[C@@H](O)[C@H](O)[C@H]2O)[C@@H](O)[C@H](O)[C@H]1O)=C\C=C\C=C(C)\C=C\C=C(/C)C(=O)O[C@@H]1O[C@H](CO[C@@H]2O[C@H](CO)[C@@H](O)[C@H](O)[C@H]2O)[C@@H](O)[C@H](O)[C@H]1O` [CROCIN], the results for the half-maximal inhibitory concentration (IC50) in test [1] (read-out: IC50) and in test [2] (read-out: IC50) were 170 µM and 128 µM, respectively.

Regarding `CC1=C(/C=N/NC(N)=O)C(C)(C)CC=C1`, the half-inhibitory concentration (IC50) in test [1] (read-out: IC50) is 164 µM; in test [2] (read-out: IC50) it was 111 µM.

Consider `CC1=C(/C=N/NC(=S)Nc2ccccc2)C(C)(C)CC=C1`, for which the concentration for half-maximal inhibition (IC50) in test [1] (read-out: IC50) was 19.5 µM; in test [2] (read-out: IC50), 224 µM. The Ratio IC50 in the test listed under Homo sapiens was 11.

In the case of `CC1=C(/C=N/NC(N)=S)C(C)(C)CC=C1`, the IC50 worked out at 56.8 µM in test [1] (read-out: IC50) and 74.5 µM in test [2] (read-out: IC50).

Turning to `CC1=C(/C=N/N=C2/NC(=O)CS2)C(C)(C)CC=C1`, the concentration for half-maximal inhibition (IC50) is 132 µM in test [1] (read-out: IC50) and 168 µM in test [2] (read-out: IC50).

For the compound `CC1=C(/C=N/N=C2\SCC(=O)N2Cc2ccccc2)C(C)(C)CC=C1`, the 50% inhibitory concentration (IC50) in test [1] (read-out: IC50) amounted to 86.6 µM; in test [2] (read-out: IC50), 215 µM.

For the compound `CC1=C(/C=N/Nc2nc(-c3cccc([N+](=O)[O-])c3)cs2)C(C)(C)CC=C1`, the figures for the 50% inhibitory concentration (IC50) in test [1] (read-out: IC50) and in test [2] (read-out: IC50) were 9.93 µM and 0.1 µM, respectively.

One may read the IC50 as the concentration that gives 50% inhibition.
